Consider nine compounds from ChEMBL document CHEMBL1800033, “Refining the eosinophil cationic protein antibacterial pharmacophore by rational structure minimization” (J Med Chem, 2011).

Converted amounts (≈) assume the structure as drawn. The source made the active and inactive calls. No cut-off for these calls is given here. Where a SMILES comes first, the peptide text is derived from it. [ ]: non-standard residue; d: D form. Ahx = NCCCCCC(=O)O Bounds are passed on as bounds.

For one data set, the system named is Micrococcus luteus. Nature of the data set: Bactericidal activity against Micrococcus luteus ATCC 7468 after over night incubation. The format is functional. The note with it: read-out: MIC100. In short, it runs like this:
(§1)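 Overnight LB cultures (37 °C) diluted to about 5 × 10^5 CFU/mL; peptides in 10 mM sodium phosphate pH 7.5, serially diluted 10 to 0.2 μM, incubated with bacteria 4 h, then plated and grown overnight at 37 °C; MIC from two independent experiments, triplicate per concentration.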

The subject of another data set is Staphylococcus aureus. Nature of the data set: Bactericidal activity against Staphylococcus aureus ATCC 502A after over night incubation. It counts as functional. Particulars: read-out: MIC100. In a few lines:
as §1

The test system of another data set is Acinetobacter baumannii. Description: Bactericidal activity against Acinetobacter baumannii ATCC 15308 after over night incubation. It counts as functional. Particulars: read-out: MIC100. In a few lines: as §1
The subject of a further data set is Pseudomonas sp. Nature of the data set: Bactericidal activity against Pseudomonas sp. ATCC 15915 after over night incubation. The format is functional. The note with it: read-out: MIC100. In a few lines: as §1
The test system of another data set is Enterococcus faecium. Nature of the data set: Bactericidal activity against Enterococcus faecium ATCC 19434 after over night incubation. The format is functional. Particulars: read-out: MIC100. In a few lines:
as §1

Data set [1] in a line: Toxicity in human RBC assessed as hemolytic activity after 4 hrs. It counts as cell-based, Erythrocyte. The note with it: human red blood cells (RBC). In a few lines:
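Fresh human RBCs washed thrice in PBS (35 mM phosphate, 0.15 M NaCl, pH 7.4), 2 × 10^7 cells/mL, incubated with peptide 4 h at 37 °C; supernatant A570 read, 100% lysis set by 10 s sonication; HC50 from sigmoidal fit.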

The subject of data set [2] is Escherichia coli. Nature of the data set: Bactericidal activity against Escherichia coli BL2 after over night incubation. The format is functional. Particulars: read-out: MIC100. In a few lines:
as §1

Data set [3] is described as follows: Induction of membrane damage in DOPC/DOPG large unilamellar vesicles model at <10 uM after 1 hr by leakage fluorescence assay. The format is physicochemical.
In data set [4] the test system is Lipopolysaccharide (LPS). Description: Displacement of BODIPY TR cadaverine from Escherichia coli serotype 0111:B4 lipopolysaccharide by fluorescent displacement assay. In a few lines: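 Bodipy TR cadaverine displacement: protein or peptide aliquots added to a stirred mix of LPS (10 μg/mL) and probe (10 μM) in 5 mM Hepes pH 7.5; fluorescence followed, effective displacement value (ED50) calculated.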

A short description of data set [5]: Induction of membrane damage in DOPC/DOPG large unilamellar vesicles model after 1 hr by leakage fluorescence assay. The format is physicochemical. Particulars: read-out: ED50 (the source's name).
The test system of data set [6] is Escherichia coli. Description: Antibacterial activity against Escherichia coli assessed as concentration required to cause minimum agglutination behavior after overnight incubation. It counts as functional. In a few lines: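 E. coli grown at 37 °C to mid-exponential phase (OD600 0.6), pelleted, resuspended in Tris-HCl, 0.15 M NaCl, pH 7.5 to A600 of 10; suspension incubated with peptide at 0.1–10 μM, 25 °C overnight; agglutination scored by visual inspection, reported as minimal agglutinating concentration.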

Data set [7] deals with Lipopolysaccharide (LPS). Nature of the data set: Displacement of BODIPY TR cadaverine from Escherichia coli serotype 0111:B4 lipopolysaccharide at <10 uM by fluorescent displacement assay.

As usually defined, the HC50 is the concentration that lyses half of the red blood cells. For the compound `CC[C@H](C)[C@H](NC(=O)CNC(=O)[C@@H](NC(=O)[C@H](CCCCN)NC(=O)[C@H](CCCCN)NC(=O)[C@H](Cc1ccccc1)NC(=O)[C@H](CC(C)C)NC(=O)[C@H](CCCCN)NC(=O)[C@H](Cc1c[nH]c2ccccc12)NC(=O)[C@@H](N)CCCCN)[C@@H](C)CC)C(=O)NCC(=O)N[C@@H](C)C(=O)N[C@H](C(=O)N[C@@H](CC(C)C)C(=O)N[C@@H](CCCCN)C(=O)N[C@H](C(=O)N[C@@H](CC(C)C)C(=O)N[C@H](C(=O)N[C@H](C(=O)NCC(=O)N[C@@H](CC(C)C)C(=O)N1CCC[C@H]1C(=O)N[C@@H](C)C(=O)N[C@@H](CC(C)C)C(=O)N[C@H](C(=O)N[C@@H](CO)C(=O)O)[C@@H](C)CC)[C@@H](C)O)[C@@H](C)O)C(C)C)C(C)C`, the MIC in the data set with Micrococcus luteus was determined as 1.5 µM (≈ 4.19 µg/mL); with Staphylococcus aureus, 0.4 µM (≈ 1.12 µg/mL); in the data set on Acinetobacter baumannii, 0.88 µM (≈ 2.46 µg/mL); in the data set with Pseudomonas sp. it was 0.6 µM (≈ 1.68 µg/mL); in the data set on Enterococcus faecium, 1.5 µM (≈ 4.19 µg/mL); in the data set on Escherichia coli [2], 1.1 µM (≈ 3.08 µg/mL). The HC50 at 4 h in data set [1] stood at 7.8 µM.
Consider `CC[C@H](C)[C@H](NC(=O)[C@H](C)NC(=O)[C@H](CCCNC(=N)N)NC(=O)[C@H](CCSC)NC(=O)[C@H](C)NC(=O)[C@@H](NC(=O)[C@@H](NC(=O)[C@H](CO)NC(=O)CCCCCNC(=O)[C@H](Cc1cnc[nH]1)NC(=O)[C@H](CCC(N)=O)NC(=O)[C@@H](NC(=O)[C@H](C)NC(=O)[C@H](Cc1ccccc1)NC(=O)[C@H](Cc1c[nH]c2ccccc12)NC(=O)[C@H](CCC(N)=O)NC(=O)[C@H](C)N)[C@@H](C)CC)[C@@H](C)O)[C@@H](C)CC)C(=O)N[C@@H](CC(N)=O)C(=O)O` (H-AQWFAIQH[Ahx]STIAMRAIN-OH), for which the MIC with Micrococcus luteus, in the data set on Staphylococcus aureus, in the data set with Acinetobacter baumannii, in the data set on Pseudomonas sp., in the data set on Enterococcus faecium and in the data set on Escherichia coli [2] was more than 10 µM throughout. Besides, the Activity entry in data set [3] is “Not Active”. The HC50 at 4 h in [1] came out at 15.2 µM. In addition, the ED50 in the data set on Lipopolysaccharide (LPS) [4] came to 5130 nM.
Turning to `CC[C@H](C)[C@H](NC(=O)[C@H](C)NC(=O)[C@H](Cc1ccccc1)NC(=O)[C@H](Cc1c[nH]c2ccccc12)NC(=O)[C@H](CCC(N)=O)NC(=O)[C@H](C)N)C(=O)N[C@@H](CCC(N)=O)C(=O)N[C@@H](Cc1cnc[nH]1)C(=O)NCCCCCC(=O)N[C@@H](CO)C(=O)N[C@H](C(=O)N[C@H](C(=O)N[C@@H](C)C(=O)N[C@@H](CCSC)C(=O)N[C@@H](CCCNC(=N)N)C(=O)N[C@@H](C)C(=O)N[C@H](C(=O)N[C@@H](CC(N)=O)C(=O)N[C@@H](CC(N)=O)C(=O)N[C@@H](Cc1ccc(O)cc1)C(=O)N[C@@H](CCCNC(=N)N)C(=O)N[C@@H](Cc1c[nH]c2ccccc12)C(=O)N[C@@H](CCCNC(=N)N)C(=O)O)[C@@H](C)CC)[C@@H](C)CC)[C@@H](C)O` (H-AQWFAIQH[Ahx]STIAMRAINNYRWR-OH), the MIC is more than 10 µM in the data set on Micrococcus luteus; 1.1 µM (≈ 3.13 µg/mL) in the data set on Staphylococcus aureus; 7 µM (≈ 19.9 µg/mL) in the data set with Acinetobacter baumannii; 3.5 µM (≈ 9.97 µg/mL) in the data set on Pseudomonas sp.; more than 10 µM in the data set on Enterococcus faecium; 1.5 µM (≈ 4.27 µg/mL) in the data set with Escherichia coli [2]. Besides, in [5], the EC50 is 1630 nM. Further, the HC50 at 4 h in [1] came out at 14.4 µM. The compound also returned an ED50 with Lipopolysaccharide (LPS) [4] of 1950 nM.
Regarding `CC[C@H](C)[C@H](NC(=O)[C@H](C)NC(=O)[C@H](CCCNC(=N)N)NC(=O)[C@H](CCSC)NC(=O)[C@H](C)NC(=O)[C@@H](NC(=O)[C@@H](NC(=O)[C@H](CO)NC(=O)CCCCCNC(=O)[C@H](CO)NC(=O)[C@@H](NC(=O)[C@H](Cc1cnc[nH]1)NC(=O)[C@H](CCC(N)=O)NC(=O)[C@@H](NC(=O)[C@H](C)NC(=O)[C@H](Cc1ccccc1)NC(=O)[C@H](Cc1c[nH]c2ccccc12)NC(=O)[C@H](CCC(N)=O)NC(=O)[C@H](C)NC(=O)[C@H](CCCNC(=N)N)NC(=O)[C@@H](N)[C@@H](C)O)[C@@H](C)CC)[C@@H](C)CC)[C@@H](C)O)[C@@H](C)CC)C(=O)N[C@@H](CC(N)=O)C(=O)N[C@@H](CC(N)=O)C(=O)N[C@@H](Cc1ccc(O)cc1)C(=O)N[C@@H](CCCNC(=N)N)C(=O)N[C@@H](Cc1c[nH]c2ccccc12)C(=O)N[C@@H](CCCNC(=N)N)C(=O)O` (H-TRAQWFAIQHIS[Ahx]STIAMRAINNYRWR-OH), the MIC in the data set on Micrococcus luteus was determined as 1.5 µM (≈ 4.96 µg/mL); in the data set with Staphylococcus aureus, 0.87 µM (≈ 2.88 µg/mL); in the data set with Acinetobacter baumannii, 0.88 µM (≈ 2.91 µg/mL); in the data set on Pseudomonas sp., 1.5 µM (≈ 4.96 µg/mL); in the data set with Enterococcus faecium, 1.5 µM (≈ 4.96 µg/mL); in the data set on Escherichia coli [2], 0.6 µM (≈ 1.98 µg/mL). In addition, in data set [5], the EC50 came to 820 nM. In data set [1], the HC50 at 4 h worked out at 7.3 µM. This compound gave an ED50 with Lipopolysaccharide (LPS) [4] of 1600 nM. In addition, the Activity in the data set on Escherichia coli [6] is less than 1 µM.
For H-AQWFAIQHISLNPPRSTIAMRAINNYRWR-OH, the MIC with Micrococcus luteus turned out to be 3.5 µM; in the data set with Staphylococcus aureus, 0.7 µM; in the data set with Acinetobacter baumannii, 1.5 µM; in the data set with Pseudomonas sp., 3.5 µM; with Enterococcus faecium, 1.5 µM; in the data set with Escherichia coli [2], 1.5 µM. The EC50 in data set [5] was determined as 740 nM. Besides, the HC50 at 4 h in [1] was 10.3 µM. The compound further gave an ED50 in the data set on Lipopolysaccharide (LPS) [4] of 2430 nM. Moreover, in the data set on Escherichia coli [6], the Activity is less than 1 µM.
As for “H-AQWFAIQHISLNPPRSTIAMRAINNYRWRSKNQNTFLR-OH”, the MIC in the data set on Micrococcus luteus was 1.5 µM; in the data set on Staphylococcus aureus, 0.7 µM; in the data set on Acinetobacter baumannii it was 0.88 µM; with Pseudomonas sp., 1.5 µM; in the data set with Enterococcus faecium it was 1.5 µM; with Escherichia coli [2], 0.45 µM. The EC50 in [5] worked out at 400 nM. In addition, the HC50 at 4 h in [1] was determined as 10.5 µM. Moreover, the ED50 in the data set with Lipopolysaccharide (LPS) [4] came out at 1580 nM. For the same compound, the Activity in the data set with Escherichia coli [6] was less than 1 µM.
Turning to H-ISLNPPRSTIAMRAINNYRWRSKNQNTFLR-OH, the MIC was 3.5 µM in the data set on Micrococcus luteus; 1.5 µM with Staphylococcus aureus; 3.5 µM in the data set with Acinetobacter baumannii; 1.5 µM in the data set with Pseudomonas sp.; 3.5 µM in the data set on Enterococcus faecium; 1.5 µM in the data set with Escherichia coli [2]. Further, the EC50 in data set [5] came out at 760 nM. Also, the HC50 at 4 h in data set [1] came out at 10.5 µM. The ED50 with Lipopolysaccharide (LPS) [4] was found to be 6130 nM.
Take H-RPPQFTRAQWFAIQHISLN-OH: the MIC in the data set on Micrococcus luteus, with Staphylococcus aureus, in the data set with Acinetobacter baumannii, in the data set with Pseudomonas sp., with Enterococcus faecium and with Escherichia coli [2] was more than 10 µM each time. In the data set with Lipopolysaccharide (LPS) [7], the outcome was inactive. The Activity result in data set [3] is on record as “Not Active”. In data set [1], the HC50 at 4 h is 11.2 µM.
With H-TIAMRAINNYRWRSKNQNTFLR-OH, the MIC came to 7 µM in the data set with Micrococcus luteus; 1.5 µM in the data set on Staphylococcus aureus; 1.1 µM with Acinetobacter baumannii; 7 µM in the data set with Pseudomonas sp.; 7 µM in the data set on Enterococcus faecium; 7 µM with Escherichia coli [2]. Further, the EC50 in data set [5] was found to be 1250 nM. In addition, the HC50 at 4 h in data set [1] turned out to be 18.7 µM. The same compound yielded an ED50 in the data set with Lipopolysaccharide (LPS) [4] of 1520 nM.
